Measured values: ChEMBL document CHEMBL4665717, “New V1a receptor antagonist. Part 2. Identification and optimization of triazolobenzazepines” (Bioorg Med Chem Lett, 2020)

Columns and labels:
Vasopressin V1a receptor [1] = biological target: T1, Vasopressin V1a receptor (Homo sapiens, UniProt P37288); assay: Displacement of [3H]AVP from human V1a receptor expressed in […] cells assessed as dissociation constant by radioligand binding assay; type: cell-based, 1321N1
Procedure, shortened: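 Membranes from 1321N1 cells expressing human V1a or V2 receptor incubated with [3H]AVP and increasing test compound concentrations. Nonspecific binding defined with 2 µM arginine-vasopressin for both receptors. IC50 taken from sigmoidal fit of displacement curves, then converted to Ki by Cheng-Prusoff.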
Target sequence in this assay (P37288 whole entry): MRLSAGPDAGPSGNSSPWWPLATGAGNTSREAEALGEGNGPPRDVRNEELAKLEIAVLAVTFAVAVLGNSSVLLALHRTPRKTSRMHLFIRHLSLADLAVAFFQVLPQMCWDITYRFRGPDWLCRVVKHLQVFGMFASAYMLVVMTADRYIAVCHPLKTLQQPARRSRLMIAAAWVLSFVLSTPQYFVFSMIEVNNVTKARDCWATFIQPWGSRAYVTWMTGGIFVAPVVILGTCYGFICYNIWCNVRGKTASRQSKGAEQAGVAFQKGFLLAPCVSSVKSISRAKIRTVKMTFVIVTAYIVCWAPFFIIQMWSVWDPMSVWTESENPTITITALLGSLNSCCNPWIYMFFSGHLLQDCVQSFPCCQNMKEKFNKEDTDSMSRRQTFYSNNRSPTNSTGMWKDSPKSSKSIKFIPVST

Vasopressin V1a receptor [2] = biological target: T1, Vasopressin V1a receptor; assay: Inhibition of human V1a receptor expressed in human 1321N1 cells assessed as decrease in Arg8-vasopressin-stimulated calcium flux by fluorometric calcium assay; type: functional, cell-based
Procedure, shortened: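 1321N1 cells expressing human V1a receptor stimulated with (Arg8)-vasopressin. Intracellular Ca2+ change measured. IC50 values averaged from at least three independent measurements.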
Target sequence in this assay (P37288 whole entry): as above

[3] = Apparent permeability across apical to basolateral side in vinblastine-treated human Caco-2 cells at 10 uM by HPLC-UV analysis
P-glycoprotein [4] = assay: Efflux ratio of Apparent permeability across apical to basolateral side in human Caco-2 cells expressing P-glycoprotein at 10 uM by HPLC-UV analysis
in vitro [5] = settings: human
in vitro [6] = settings: Wistar, rat
in vitro [7] = settings: NMRI, mouse
Vasopressin V1a receptor [8] = biological target: T1, Vasopressin V1a receptor; assay: Displacement of [3H]AVP from human V1a receptor expressed in […] cells at 10 uM by radioligand binding assay relative to control; type: cell-based
Procedure, shortened: (§1)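 Membranes from 1321N1 cells expressing human V1a or V2 receptor incubated with [3H]AVP and single test concentration. Nonspecific binding defined with 2 µM arginine-vasopressin.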
Target sequence in this assay (P37288 whole entry, looked up): as the sequence (P37288 whole entry) above

Vasopressin V1a receptor [9] = biological target: T1, Vasopressin V1a receptor; assay: Inhibition of human V1a receptor expressed in human 1321N1 cells assessed as decrease in Arg8-vasopressin-stimulated calcium flux at 10 uM by fluorometric calcium assay relative to control; type: functional, cell-based
Target sequence in this assay (P37288 whole entry, looked up): as the sequence (P37288 whole entry) above

[10] = Apparent permeability across apical to basolateral side in vinblastine-treated human Caco-2 cells at 1 uM by HPLC-UV analysis; type: ADME
Procedure, shortened: (§2)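 Bidirectional transport across VB-Caco-2 monolayers with test compound at 1 or 10 µM. Apparent permeability A→B reported, with PDR from the two directions.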

P-glycoprotein [11] = assay: Efflux ratio of Apparent permeability across apical to basolateral side in vinblastine-treated human Caco-2 cells expressing P-glycoprotein at 1 uM by HPLC-UV analysis; type: ADME; procedure, shortened: as §2
Mus musculus [12] = assay: Anti-depression activity in mouse assessed as inhibition of oxytocin-induced scratching at 30 mg/kg, po administered before oxytocin stimulation and measured after 1 hr
Vasopressin V2 receptor [13] = biological target: T2, Vasopressin V2 receptor (Homo sapiens, UniProt P30518); assay: Displacement of [3H]AVP from human […] receptor expressed in […] cells at 1 uM by radioligand binding assay relative to control; type: cell-based; settings: 1321N1; procedure, shortened: as §1
Mus musculus [14] = species on record: Mus musculus; assay: animal or person; settings: ip, 1 h, read-out: INH
Vasopressin V2 receptor [15] = biological target: T2, Vasopressin V2 receptor; assay: Displacement of [3H]AVP from human V2a receptor expressed in 1132N1 cells assessed as dissociation constant by radioligand binding assay

T2 sequence (P30518 whole entry): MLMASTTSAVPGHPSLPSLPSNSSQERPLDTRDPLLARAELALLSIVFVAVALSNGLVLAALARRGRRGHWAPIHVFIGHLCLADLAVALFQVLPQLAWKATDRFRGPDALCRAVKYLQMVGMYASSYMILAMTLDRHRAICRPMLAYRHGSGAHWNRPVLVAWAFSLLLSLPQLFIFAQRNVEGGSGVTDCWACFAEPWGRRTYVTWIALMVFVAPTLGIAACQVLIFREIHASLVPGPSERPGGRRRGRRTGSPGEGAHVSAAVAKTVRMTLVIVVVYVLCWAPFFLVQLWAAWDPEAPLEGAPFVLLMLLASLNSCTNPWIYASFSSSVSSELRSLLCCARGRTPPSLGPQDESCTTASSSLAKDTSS

Row | SMILES | Ki (Vasopressin V1a receptor [1]) [nM] | IC50 (Vasopressin V1a receptor [2]) [nM] | microsomal CLint at 1 µM (in vitro [5]; liver microsomes) [µL/min/mg] | microsomal CLint at 1 µM (in vitro [6]; liver microsomes) [µL/min/mg] | microsomal CLint at 1 µM (in vitro [7]; liver microsomes) [µL/min/mg] | inhibition (Vasopressin V1a receptor [9]) [%] | other results
1 | COC(=O)C12CC1c1cc(Cl)ccc1-n1c2nnc1[C@H]1CC[C@H](Oc2ccccn2)CC1 (some centres not stated) | 400 | – | – | – | – | < 50 | –
2 | c1ccc(O[C@H]2CC[C@H](c3nnc4n3-c3ccccc3CCC4)CC2)nc1 | 2.3 | 20 | 8 | 231 | 188 | – | –
3 | CN1Cc2cc(Cl)ccc2-n2c(nnc2[C@H]2CC[C@H](Oc3ccccn3)CC2)C1 [BALOVAPTAN] | – | 3 | – | – | – | – | Papp A→B at 1 µM [10]: 43 ×10⁻⁶ cm/s; efflux ratio at 1 µM (P-glycoprotein [11]): 1.1; microsomal CLint at 1 µM (in vitro [5]; microsomes): 0.5 µL/min/mg; microsomal CLint at 1 µM (in vitro [6]; microsomes): 22 µL/min/mg; microsomal CLint at 1 µM (in vitro [7]; microsomes): 17 µL/min/mg; inhibition in vivo at 30 mg/kg (Mus musculus [12]): 80%
4 | Clc1ccc2nc3[nH]nc(C4CCN(c5ccccn5)CC4)n3c2c1 | – | – | – | – | – | 8 | inhibition (Vasopressin V1a receptor [8]; 1321N1): 27%
5 | O=C(C1CCN(c2ccccn2)CC1)N1CCNc2cc(Cl)ccc21 | 1.4 | 260 | 80 | 404 | 132 | – | Papp A→B at 10 µM [3]: 48 ×10⁻⁶ cm/s; efflux ratio at 10 µM (P-glycoprotein [4]): 0.7
6 | Cc1nnc2n1-c1ccc(Cl)cc1CC2 | – | – | – | – | – | < 50 | inhibition (Vasopressin V1a receptor [8]; 1321N1): 9%
7 | COc1nc2cc(Cl)ccc2n2c(C3CCN(c4ccccn4)CC3)nnc12 | 700 | – | 8 | 39 | 115 | 40 | Papp A→B at 1 µM [10]: 28 ×10⁻⁶ cm/s; efflux ratio at 1 µM (P-glycoprotein [11]): 0.8
8 | Clc1ccc2c(c1)C1CC1c1nnc([C@H]3CC[C@@H](Oc4ccccn4)CC3)n1-2 (some centres not stated) | 180 | – | – | – | – | < 50 | –
9 | Cc1cc([C@H]2CC[C@H](c3nnc4n3-c3ccccc3CCC4)CC2)no1 | 1.6 | 25 | 0.4 | 125 | 114 | – | –
10 | Cc1cc([C@H]2CC[C@H](c3nnc4n3-c3ccc(Cl)cc3[C@H]3C[C@@H]43)CC2)no1 | 55 | 635 | – | – | – | – | –
11 | Cc1cc([C@H]2CC[C@H](c3nnc4n3-c3ccc(Cl)cc3CCC4)CC2)no1 | 0.7 | 2.2 | 1 | 83 | 38 | – | –
12 | Cc1cc([C@H]2CC[C@H](c3nnc4n3-c3ccc(Cl)cc3[C@@H]3C[C@H]43)CC2)no1 | 570 | – | – | – | – | < 50 | –
13 | COC(=O)CC1Cc2cc(Cl)ccc2-n2c1nnc2[C@H]1CC[C@H](Oc2ccccn2)CC1 (some centres not stated) | 28 | 220 | 81 | 72 | 373 | – | –
14 | Cc1ccccc1N1CCN(C(=O)N2C[C@@H](C(=O)N3CCCC3)Cc3cc(Cl)ccc32)CC1 | 0.6 | 2.4 | 72 | 170 | 235 | – | Papp A→B at 1 µM [10]: 10 ×10⁻⁶ cm/s; efflux ratio at 1 µM (P-glycoprotein [11]): 1.3
15 | Cc1cc([C@H]2CC[C@H](c3nnc4n3-c3ccc(Br)cc3CCC4)CC2)no1 | 0.6 | 1.7 | 3 | 76 | 36 | – | –
16 | Cc1cc([C@H]2CC[C@H](c3nnc4n3-c3ccc(Cl)cc3C3CC43)CC2)no1 (mixture of isomers) | 100 | 500 | 0.3 | 1 | 3 | – | –

Second part, led by results:

Row | Ki (Vasopressin V1a receptor [1]) [nM] | IC50 (Vasopressin V1a receptor [2]) [nM] | microsomal CLint at 1 µM (in vitro [5]; liver microsomes) [µL/min/mg] | microsomal CLint at 1 µM (in vitro [6]; liver microsomes) [µL/min/mg] | microsomal CLint at 1 µM (in vitro [7]; liver microsomes) [µL/min/mg] | inhibition (Vasopressin V1a receptor [9]) [%] | SMILES | other results
17 | 0.7 | 13 | 8 | 111 | 50 | – | Brc1ccc2c(c1)CCCc1nnc(C3CCN(c4ccccn4)CC3)n1-2 | Papp A→B at 10 µM [3]: 46 ×10⁻⁶ cm/s; efflux ratio at 10 µM (P-glycoprotein [4]): 0.8
18 | – | – | – | – | – | < 50 | CC(C)(C)OC(=O)NC1Cc2cc(Cl)ccc2-n2c(C3CCN(c4ccccn4)CC3)nnc21 (configuration not stated) | inhibition (Vasopressin V1a receptor [8]; 1321N1): 25%
19 | 15 | 252 | 31 | 163 | 170 | – | CCc1ccc2c(c1)CCCc1nnc(C3CCN(c4ccccn4)CC3)n1-2 | –
20 | 0.6 | 1.3 | 9 | 110 | 90 | – | Brc1ccc2c(c1)CCCc1nnc([C@H]3CC[C@H](Oc4ccccn4)CC3)n1-2 | Papp A→B at 10 µM [3]: 29 ×10⁻⁶ cm/s; efflux ratio at 10 µM (P-glycoprotein [4]): 0.9
21 | – | – | – | – | – | < 50 | Clc1ccc2c(c1)CCc1nnc(C3CCCCC3)n1-2 | inhibition (Vasopressin V1a receptor [8]; 1321N1): 35%
22 | 0.45 | 2.7 | 27 | 121 | 115 | – | C#Cc1ccc2c(c1)CCCc1nnc(C3CCN(c4ccccn4)CC3)n1-2 | –
23 | 15 | 117 | 12 | 130 | 163 | – | c1ccc(N2CCC(c3nnc4n3-c3ccccc3CCC4)CC2)nc1 | –
24 | 800 | – | – | – | – | 28 | CC1(C)Nc2cc(Cl)ccc2-n2c(C3CCN(c4ccccn4)CC3)nnc21 | –
25 | – | – | – | – | – | < 50 | O=S(=O)(c1ccccn1)N1CCC(c2nnc3n2-c2ccc(Cl)cc2CC3)CC1 | inhibition (Vasopressin V1a receptor [8]; 1321N1): 19%
26 | 9 | 70 | 3 | 12 | 15 | – | Clc1ccc2c(c1)CCc1nnc([C@H]3CC[C@H](Oc4ccccn4)CC3)n1-2 | inhibition (Vasopressin V2 receptor [13]): 13%; inhibition in vivo at 10 mg/kg (Mus musculus [14]): 66%
27 | 0.8 | 1 | 7 | 124 | 94 | – | Clc1ccc2c(c1)CCCc1nnc([C@H]3CC[C@H](Oc4ccccn4)CC3)n1-2 | Ki (Vasopressin V2 receptor [15]): 560 nM; inhibition in vivo at 30 mg/kg (Mus musculus [12]): 94%
28 | 260 | – | – | – | – | < 50 | Clc1ccc2c(c1)C1CC1c1nnc(C3CCN(c4ccccn4)CC3)n1-2 (configuration not stated) | –
29 | 2400 | – | – | – | – | 43 | CC(=O)N1c2cc(Cl)ccc2-n2c(C3CCN(c4ccccn4)CC3)nnc2C1(C)C | –
30 | 71 | 1400 | 0.3 | 32 | 36 | – | Clc1ccc2c(c1)CCc1nnc(C3CCN(c4ccccn4)CC3)n1-2 | Papp A→B at 10 µM [3]: 51 ×10⁻⁶ cm/s; efflux ratio at 10 µM (P-glycoprotein [4]): 0.8
31 | 5200 | – | – | – | – | 11 | Clc1ccc2c(c1)nc1[nH]nc(C3CCN(c4ccccn4)CC3)n12 | –
32 | – | – | – | – | – | < 50 | O=S(=O)(c1ccc(F)cc1)N1CCC(c2nnc3n2-c2ccc(Cl)cc2CC3)CC1 | inhibition (Vasopressin V1a receptor [8]; 1321N1): 36%
33 | – | – | – | – | – | < 50 | CC(C)(C)OC(=O)N1CCC(c2nnc3n2-c2ccc(Cl)cc2CC3)CC1 | inhibition (Vasopressin V1a receptor [8]; 1321N1): 37%
34 | 1.4 | 3.2 | 19 | 196 | 116 | – | Clc1ccc2c(c1)CCCc1nnc(C3CCN(c4ccccn4)CC3)n1-2 | Papp A→B at 1 µM [10]: 37 ×10⁻⁶ cm/s; efflux ratio at 1 µM (P-glycoprotein [11]): 1.1
35 | – | – | – | – | – | < 50 | O=S(=O)(c1ccc2c(c1)CCO2)N1CCC(c2nnc3n2-c2ccc(Cl)cc2CC3)CC1 | inhibition (Vasopressin V1a receptor [8]; 1321N1, filed as antagonist): 43%
36 | – | – | – | – | – | < 50 | NC1Cc2cc(Cl)ccc2-n2c1nnc2C1CCN(c2ccccn2)CC1 (configuration not stated) | inhibition (Vasopressin V1a receptor [8]; 1321N1): 34%
37 | – | – | – | – | – | 0 | O=c1[nH]c2cc(Cl)ccc2n2c(C3CCN(c4ccccn4)CC3)nnc12 | inhibition (Vasopressin V1a receptor [8]; 1321N1): 3%
38 | – | – | – | – | – | < 50 | Clc1ccc2c(c1)CCc1nnc(C3CCNCC3)n1-2 | inhibition (Vasopressin V1a receptor [8]; 1321N1): 14%
39 | – | – | – | – | – | < 50 | Cc1ccc(S(=O)(=O)N2CCC(c3nnc4n3-c3ccc(Cl)cc3CC4)CC2)cc1 | inhibition (Vasopressin V1a receptor [8]; 1321N1, filed as antagonist): 42%
40 | 13 | 100 | 0.3 | 13 | 13 | – | Cc1cc([C@H]2CC[C@H](c3nnc4n3-c3ccc(Cl)cc3CC4)CC2)no1 | inhibition (Vasopressin V2 receptor [13]): 9%; inhibition in vivo at 10 mg/kg (Mus musculus [14]): 45%
